# APJ antag = antagonists of human apelin receptor APJ, primary screen, CHO-K1 cells, beta-arrestin complementation, luminescence; P35414; inhibition, % at 20 µM; actives 0.32% (n = 330,000);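 active = inhibition above about 40% at 20 µM, limit read from the data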;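 also: cells challenged with 10 nM apelin-13 agonist together with compound; plate controls were apelin-13 plus DMSO wells for no effect and DMSO wells lacking apelin-13 for full effect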
# hiPSC survival = enhancers of single-cell hiPSC survival, primary screen, ATPlite luminescence. 100% = ROCK inhibitor wells, 0% = DMSO. survival enhancement, % at 20 µM. actives 0.044% (n = 360,000); in the data active = survival enhancement above about 18%;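 also: cells exposed to compounds for 16 hours before the ATP read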
# APJ ag = agonists of human apelin receptor APJ, primary screen, CHO-K1 cells, PathHunter beta-arrestin, luminescence | P35414 | 0% DMSO wells, 100% apelin | activation, % at 20 µM | actives 0.11% (n = 330,000);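 active = activation more than six SD over the plate average, tested at 20 µM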;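 also: 0% = DMSO alone and 100% = apelin-13 at 10 nM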
#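 Test system: CHO-K1 APJ beta-arrestin complementation cell line | Compound: Single test compound dose, 20 µM final, 1% DMSO | Incubation: Compound 90 min 25 °C, reagent 1 h | Measured by: beta-gal luminescence | Read-out basis: APJ–arrestin association signal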
# CXCR6 block = CXCR6 receptor inhibitors, primary screen, cell-based, beta-arrestin, luminescence, CHO-K1 PathHunter, 1536-well; inhibition, % at 20 µM; actives 0.36% (n = 360,000); C-X-C chemokine receptor type 6 (Homo sapiens), O00574; in the data active = inhibition above about 34%, passing the limit was not always enough;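 also: antagonist mode with CXCL16 agonist at 10 nM final; 0% = 10 nM CXCL16 with DMSO and 100% = unstimulated wells without agonist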
# CCR6 antag = CCR6 receptor antagonists, primary screen, cell-based, CHO-K1, luminescence, beta-arrestin, uHTS; CHO-K1 CCR6 PathHunter beta-arrestin, CCL20-stimulated; actives 0.49% (n = 340,000); inhibition, % at 20 µM;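 active = compounds whose inhibition of the agonist-driven luminescence signal at 20 µM reaches about 50%, limit read from the data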;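 also: cells stimulated with CCL20 at 14 nM final; plate controls were DMSO with CCL20 for no effect and DMSO without agonist for full effect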
# Target sequence (P51684 whole entry, looked up): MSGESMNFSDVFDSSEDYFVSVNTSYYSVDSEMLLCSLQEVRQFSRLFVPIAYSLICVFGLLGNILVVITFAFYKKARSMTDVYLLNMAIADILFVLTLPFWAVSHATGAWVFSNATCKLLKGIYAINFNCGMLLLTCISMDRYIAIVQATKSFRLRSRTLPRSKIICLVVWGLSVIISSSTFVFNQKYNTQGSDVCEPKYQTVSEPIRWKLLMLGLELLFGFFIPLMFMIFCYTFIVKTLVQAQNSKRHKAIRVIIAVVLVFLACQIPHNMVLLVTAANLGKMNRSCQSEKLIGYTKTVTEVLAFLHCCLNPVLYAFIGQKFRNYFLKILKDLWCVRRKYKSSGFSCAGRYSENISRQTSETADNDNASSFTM
# DAGLB inh = DAGLB lipase inhibitors, primary screen, biochemical, fluorescence, HTS | Diacylglycerol lipase-beta (Homo sapiens), Q8NCG7 | HEK293T DAGLB membrane lysate, EnzChek fluorogenic substrate | inhibition, % at 5.17 µM | actives 0.059% (n = 340,000) | AID 504411, 2011; in the data active = inhibition above about 34%;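 also: 0% = enzyme with vehicle and 100% = wells lacking enzyme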
# APJ antag confirm = APJ antagonists blocking beta-arrestin recruitment, confirmation, cell-based, luminescence, single concentration, uHTS hits. antagonist mode. inhibition, % at 20 µM. shares compounds with APJ antag. actives 66% (n = 950). AID 2766, 2010; in the data active = inhibition above about 50%
# DAGLB confirm = DAGLB lipase inhibitors, retest, confirmation, biochemical, fluorescence, HEK293T membranes; HEK293T DAGLB membrane lysate, EnzChek fluorogenic substrate; inhibition, % at 5.17 µM; AID 504445, 2011; actives 73% (n = 190); shares compounds with DAGLB inh;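 active = mean inhibition over triplicate wells above a set limit taken from the primary lipase screen, cut at about 34% in these data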;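 also: 0% = DAGLB with DMSO and 100% = wells lacking DAGLB enzyme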
# CXCR6 antag conf = CXCR6 receptor antagonists, confirmation, cell-based, single concentration, beta-arrestin, luminescence; actives 65% (n = 700); CHO-K1 CXCR6 PathHunter beta-arrestin; shares compounds with CXCR6 block; inhibition, % at 20 µM;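 active = mean inhibition over four retests above 40%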;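 also: receptor stimulated with 10 nM CXCL16 agonist; beta-galactosidase fragment complementation upon beta-arrestin recruitment to receptor; plate controls were CXCL16 plus DMSO for no effect and DMSO without CXCL16 for full effect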
# * marks the source's active call; other numbers are inactive results; . = not tested or not shown. The list is not random: actives were taken first. Their share in the collection is about 0.86%.
SMILES,APJ antag,hiPSC survival,APJ ag,CXCR6 block,CCR6 antag,DAGLB inh,CXCR6 antag conf,others
CCCC(C)n1[nH]c(=O)c2c1NC(=O)CSC2c1ccccc1 (configuration not stated),12,-1,-2,-5,6,1,.,
O=[N+]([O-])c1cc(O)c(O)c([N+](=O)[O-])c1,19,-1,-5,11,46,42*,.,DAGLB confirm=33
CCCCCn1c(NC(=O)c2ccco2)c(C(=O)OCC)c2nc3ccccc3nc21,49*,2,-10,-4,38,-17,.,APJ antag confirm=28
COc1cc(/C=C/[N+](=O)[O-])ccc1OC(=O)c1cccnc1,59*,0,4,57*,82*,-1,63*,APJ antag confirm=72*
COC(=O)C1=C(C(=O)OC)SC2(S1)C(C(=O)OC)=C(C(=O)OC)Sc1c2ssc1=O,.,4,.,68*,86*,8,56*,
O=C1C(Br)C2CCC1C2C(=O)O (configuration not stated),.,-2,.,-1,.,-1,.,
COc1ccc(C2CC(c3c(O)n(CCc4ccccc4)c(=O)[nH]c3=O)=NN2)cc1OC (configuration not stated),4,0,-13,90*,104*,3,104*,
COc1ccc(OC(=O)N(C)C[C@@H]2OCc3cnnn3CCCC(=O)N([C@H](C)CO)C[C@@H]2C)cc1,.,-2,.,90*,.,0,4,
O=C1NCN(c2ccccc2)C12CCN(C(c1nnnn1C1CCCC1)C1CC1)CC2 (configuration not stated),.,-4,.,-4,.,.,.,
COC(=O)C1=C(c2ccc(S(C)(=O)=O)cc2)C[C@@H]2CC[C@H]1N2C(=O)NCc1ccco1,4,7,-2,-6,-2,2,.,
CCCCCCCCn1sccc1=O,26,-5,-4,99*,105*,-13,105*,
COc1ccc(CCn2c(O)c(C=NCc3cccnc3)c(=O)[nH]c2=O)cc1OC,7,-1,0,5,13,-1,.,
C=C1C(=O)O[C@@H]2C[C@@H](C)[C@@H]3C=CC(=O)[C@@]3(C)[C@@H](OC(=O)CC(=O)O[C@H]3[C@@H]4C(=C)C(=O)O[C@@H]4C[C@@H](C)[C@@H]4C=CC(=O)[C@]43C)[C@H]12,83*,4,-9,92*,98*,2,100*,APJ antag confirm=115*
BrCC(Br)(Br)Br,0,0,-1,-2,-4,-4,.,
CNc1ccc2oc(C[C@H]3O[C@@]4(CC[C@H]3C)O[C@H]([C@H](C)C(=O)c3ccc[nH]3)[C@H](C)C[C@H]4C)nc2c1C(=O)O,65*,-3,2,75*,55*,15,69*,APJ antag confirm=61*
Cc1cc([N+](=O)[O-])c(Cl)cc1NC(=O)C(C)C,4,-2,-3,-3,2,2,.,
COc1ccc(OC(=O)N(C)C[C@@H]2OCc3cnnn3CCCC(=O)N([C@@H](C)CO)C[C@H]2C)cc1,.,0,.,1,.,-1,.,
COCCCn1c(N)c(C(=O)OCCOC)c2nc3ccccc3nc21,10,1,-9,-5,13,-4,.,
Cn1c(O)c(C2=NNC(c3ccc(Cl)cc3)C2)c(=O)n(C)c1=O (configuration not stated),14,0,-4,34*,56*,5,112*,
CCC(c1nnnn1-c1ccc2c(c1)OCCO2)N1CCC2(CC1)C(=O)NCN2c1ccccc1 (configuration not stated),.,3,.,25,.,.,.,
CCOC(=O)c1c(NS(=O)(=O)c2ccccc2)n(CCCOC)c2nc3ccccc3nc12,50*,-1,-7,18,60*,-5,.,APJ antag confirm=9
CCOC(=O)[C@]12Cc3cc(Cl)ccc3[C@H]1N(C1CCCCC1)C(=O)c1cc(OC)ccc12,.,-2,.,42*,.,.,47*,
COC(=O)C1=C(c2cc3ccccc3o2)C[C@@H]2CC[C@H]1N2C(=O)NCc1ccc(C(F)(F)F)cc1,6,-2,4,8,11,-2,.,
CNc1cc(Cl)c2nonc2c1[N+](=O)[O-],.,48*,.,100*,98*,-6,103*,
CC(=O)N1CC(=O)Nc2ccc(Cl)cc2C1c1ccccc1 (configuration not stated),7,0,-1,-1,8,-5,.,
CC1N=C(c2ccccc2)c2cc(Br)ccc2NC1=O (configuration not stated),16,0,-3,3,8,-2,.,
